The values below come from paper PMC3901358 (Journal of immunology (Baltimore, Md. : 1950), 2010).

Test [1] concerns CD4^+ T cells from PBLs of melanoma patients. Nature of the test: In vitro sensitization of PBLs with peptide and intracellular cytokine staining. It is filed as cell-based, human. The note with it: for patients with peptide-specific spontaneous CD4^+ T cells: 16 patients with stage IV LAGE-1^+/NY-ESO-1^+ melanoma, ICS after 10–12 d IVS; for Th1/Th2 Spontaneous Response Test by ICS, response type / Number of IFN-γ–producing CD4^+ T cells / number of IL-5–producing CD4^+ T cells: PBLs, 10–12 d IVS with the peptide, ICS; for Number of IFN-γ–producing CD4^+ T cells / number of IL-5–producing CD4^+ T cells: background subtracted.

In test [2] the test system is Serum NY-ESO-1– and LAGE-1b–specific Abs. Put plainly: ELISA of patient sera on plates coated with peptide or protein. The note with it: among the 16 patients with NY-ESO-1^+/LAGE-1^+ tumors. It is filed as binding, human. Put shortly: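 Plates coated overnight at 4°C with recombinant NY-ESO-1 protein or 18-aa overlapping LAGE-1b peptides (P132–P210), 1 µg/ml in 15 mM Na₂CO₃/30 mM NaHCO₃ pH 9.6 with 0.02% NaN₃. Blocked overnight at 4°C with PBS/2% BSA. Patient sera (NY-ESO-1⁺/LAGE-1⁺ or negative tumors) in PBS/2% BSA, 4-fold dilution series, 2 h RT. Goat anti-human IgG-AP 1 h RT. Phosphatase substrate 25 min RT, read immediately.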

Test [3] deals with LAGE-1–specific CD4^+ T cell clones. Nature of the test: IFN-γ ELISPOT, CD4+ T cell clones with peptide-pulsed L.DR cells. In kind it is cell-based, human. The note with it: 48-h IFN-γ ELISPOT.
Setting [4] is: irrelevant control peptide (1 µg/ml), all healthy donors and patients, 6 h ICS.

In the case of “HIVpol711–725: irrelevant HIV-derived control peptide in ICS [reference compound]”, in test [1] (setting [4]), the “mean value of IFN-γ–producing CD4^+ T cells” value was found to be 25 per 10^5 CD4^+ T cells and the “mean value of IL-5–producing CD4^+ T cells” value was 22 per 10^5 CD4^+ T cells.
Turning to “LAGE-1_97–114: 18-aa overlapping synthetic peptide, LAGE-1 positions 97–114; immunodominant epitope (SSPMEAELVRRILSRDAA; UniProt O75638 97-114, looked up, fragment)”, the “patients with peptide-specific spontaneous CD4^+ T cells” value in test [1] was 7 out of 16. The “Th1/Th2 Spontaneous Response Test by ICS, response type” value (from here on “Th1/Th2 Spontaneous Response Test”) was “Th2 (0, 100)” in test [1] (patient MP2); “Th1 (101, 18)” in test [1] (patient MP4); “Th1 (110, 20)” in test [1] (patient MP6); “Th2 (0, 435)” in test [1] (patient MP7); “Th1/Th2 (83, 193)” in test [1] (patient MP9); “Th1/Th2 (60, 530)” in test [1] (patient MP15). Further, in test [1] (patient MP16), the “Th1/Th2 Spontaneous Response Test” value is “Th1 (170, 0)”. Further, the “Number of IFN-γ–producing CD4^+ T cells” value in test [1] (patient MP2) turned out to be 0 per 10^5 CD4^+ T cells; in test [1] (patient MP4), 101 per 10^5 CD4^+ T cells; in test [1] (patient MP6), 110 per 10^5 CD4^+ T cells; in test [1] (patient MP7), 0 per 10^5 CD4^+ T cells; in test [1] (patient MP9), 83 per 10^5 CD4^+ T cells; in test [1] (patient MP15), 60 per 10^5 CD4^+ T cells. In addition, the “Number of IFN-γ–producing CD4^+ T cells” value in test [1] (patient MP16) is reported as 170 per 10^5 CD4^+ T cells. For the same substance, the “number of IL-5–producing CD4^+ T cells” value was determined as 100 per 10^5 CD4^+ T cells in test [1] (patient MP2); 18 per 10^5 CD4^+ T cells in test [1] (patient MP4); 20 per 10^5 CD4^+ T cells in test [1] (patient MP6); 435 per 10^5 CD4^+ T cells in test [1] (patient MP7); 193 per 10^5 CD4^+ T cells in test [1] (patient MP9); 530 per 10^5 CD4^+ T cells in test [1] (patient MP15). Also, the “number of IL-5–producing CD4^+ T cells” value in test [1] (patient MP16) is recorded as 0 per 10^5 CD4^+ T cells.
For the substance “LAGE-1_104–121: 18-aa overlapping synthetic peptide, LAGE-1 positions 104–121; immunodominant epitope (LVRRILSRDAAPLPRPGA; UniProt O75638 104-121, looked up, fragment)”, the “patients with peptide-specific spontaneous CD4^+ T cells” value in test [1] was 10 out of 16. Further, the “Th1/Th2 Spontaneous Response Test” value in test [1] (patient MP1) is “Th1/Th2 (213, 79)”; in test [1] (patient MP2), “Th2 (0, 110)”; in test [1] (patient MP3) it was “Th1 (130, 0)”; in test [1] (patient MP5), “Th1/Th2 (505, 80)”; in test [1] (patient MP6), “Th1/Th2 (351, 185)”; in test [1] (patient MP7), “Th2 (0, 543)”. For the same substance, the “Th1/Th2 Spontaneous Response Test” value is reported as “Th1/Th2 (341, 221)” in test [1] (patient MP8); “Th1/Th2 (205, 65)” in test [1] (patient MP9); “Th1 (270, 0)” in test [1] (patient MP12); “Th1 (400, 0)” in test [1] (patient MP14). In addition, the “Number of IFN-γ–producing CD4^+ T cells” value is 213 per 10^5 CD4^+ T cells in test [1] (patient MP1); 0 per 10^5 CD4^+ T cells in test [1] (patient MP2); 130 per 10^5 CD4^+ T cells in test [1] (patient MP3); 505 per 10^5 CD4^+ T cells in test [1] (patient MP5); 351 per 10^5 CD4^+ T cells in test [1] (patient MP6); 0 per 10^5 CD4^+ T cells in test [1] (patient MP7). Also, the “Number of IFN-γ–producing CD4^+ T cells” value in test [1] (patient MP8) is recorded as 341 per 10^5 CD4^+ T cells; in test [1] (patient MP9) it was 205 per 10^5 CD4^+ T cells; in test [1] (patient MP12) it was 270 per 10^5 CD4^+ T cells; in test [1] (patient MP14), 400 per 10^5 CD4^+ T cells. Moreover, the “number of IL-5–producing CD4^+ T cells” value is 79 per 10^5 CD4^+ T cells in test [1] (patient MP1); 110 per 10^5 CD4^+ T cells in test [1] (patient MP2); 0 per 10^5 CD4^+ T cells in test [1] (patient MP3); 80 per 10^5 CD4^+ T cells in test [1] (patient MP5); 185 per 10^5 CD4^+ T cells in test [1] (patient MP6); 543 per 10^5 CD4^+ T cells in test [1] (patient MP7). The “number of IL-5–producing CD4^+ T cells” value in test [1] (patient MP8) turned out to be 221 per 10^5 CD4^+ T cells; in test [1] (patient MP9), 65 per 10^5 CD4^+ T cells; in test [1] (patient MP12) it was 0 per 10^5 CD4^+ T cells; in test [1] (patient MP14), 0 per 10^5 CD4^+ T cells.
As to “LAGE-1b118–135: 18-aa overlapping synthetic peptide, LAGE-1b positions 118–135; immunodominant epitope (RPGAVLKDFTVSGNLLFM; LAGE-1b; UniProt O75638 118-135, looked up, fragment)”, in test [1], the “patients with peptide-specific spontaneous CD4^+ T cells” value is listed as 9 out of 16.
Consider “LAGE-1b167–184: 18-aa overlapping synthetic peptide, LAGE-1b positions 167–184 (DLRTPKHKVSEQRPGTPG; LAGE-1b; UniProt O75638 167-184, looked up, fragment)”, for which, in test [2], the “number of patients with high titers of LAGE-1b Abs recognizing the peptide” value is 4.
With “LAGE-1b188–210: overlapping synthetic peptide, LAGE-1b positions 188–210 (PEGAQGDGCRGVAFNVMFSAPHI; LAGE-1b; UniProt O75638 188-210, looked up, fragment)”, in test [2], the “number of patients with high titers of LAGE-1b Abs recognizing the peptide” value is 4.
“NY-ESO-1_104–121: NY-ESO-1 peptide overlapping the LAGE-1_104–121 sequence, control (LARRSLAQDAPPLPVPGV; UniProt P78358 104-121, looked up, fragment)”: the “recognition of peptide by LAGE-1_104–121–specific CD4^+ T cell clone 116/12” value in test [3] was “did not recognize”.
